What all share (assay type): cell-based
Series [1] concerns Raji. Kind of series: Inhibition of 12-O-tetradecanoylphorbol-13-acetate induced EBV-early antigen activation in human Raji cells assessed as EA activation at 1000 molar ratio relative to TPA. The arrangement: scale not given: the % may be the effect or the level left. The following applies: human gammaherpesvirus 4. An outline of the steps:
(§1)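 Raji cells stimulated with TPA at 20 ng/ml (32 pM/ml) in the presence of test compound at 10, 100, 500 or 1000 mol ratio to TPA. EBV early antigen activation is reported as a percentage of the TPA-only positive control (100%).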

The nature of series [2]: Cytotoxicity against human Raji cells assessed as cell viability at 1000 molar ratio. To be noted: read-out: Activity. An outline of the steps:
(§2)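 Raji cell viability was recorded in the same TPA-induced EBV-EA assay (TPA 20 ng/ml, 32 pM/ml), with compound at 10, 100, 500 or 1000 mol ratio to TPA. Viability is reported as a percentage.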

The subject of series [3] is Raji. Kind of series: Inhibition of 12-O-tetradecanoylphorbol-13-acetate induced EBV-early antigen activation in human Raji cells assessed as EA activation at 100 molar ratio relative to TPA. The arrangement: scale not given: the % may be the effect or the level left. To be noted: human gammaherpesvirus 4. An outline of the steps:
as §1

A short description of series [4]: Cytotoxicity against human Raji cells assessed as cell viability at 100 molar ratio. The following applies: read-out: Activity. An outline of the steps:
as §2

The nature of series [5]: Cytotoxicity against human Raji cells assessed as cell viability at 10 molar ratio. The following applies: read-out: Activity. An outline of the steps: as §2
The test system of series [6] is Raji. Kind of series: Inhibition of 12-O-tetradecanoylphorbol-13-acetate induced EBV-early antigen activation in human Raji cells assessed as EA activation at 10 molar ratio relative to TPA. The following applies: human gammaherpesvirus 4. The arrangement: scale not given: the % may be the effect or the level left. The method in brief:
as §1

Series [7] relates to Raji. Description: Inhibition of 12-O-tetradecanoylphorbol-13-acetate induced EBV-early antigen activation in human Raji cells assessed as EA activation at 500 molar ratio relative to TPA. To be noted: human gammaherpesvirus 4. The arrangement: scale not given: the % may be the effect or the level left. The method in brief:
as §1

Series [8] can be described thus: Cytotoxicity against human Raji cells assessed as cell viability at 500 molar ratio. The following applies: read-out: Activity. The method in brief:
as §2

Molecules are shown by their SMILES. Bounds are passed on as bounds.

On to `CC(=O)O[C@H]1CC[C@@H](C)[C@]23OC(C)(C)[C@H](C[C@H](OC(=O)c4ccccc4)[C@]12C)[C@H]3OC(C)=O`, for which the Activity with Raji [1] is 26.2%; in the series with Raji [3] it was 92.1%; in the series with Raji [6] it was 100%; with Raji [7], 47.9%. Moreover, the viability at 1000 molar ratio in series [2] was found to be 70%. For the same compound, in series [4], the viability at 100 molar ratio is above 80%. Further, in series [5], the viability at 10 molar ratio was above 80%. In series [8], the viability at 500 molar ratio was above 80%.
Turning to `CC(=O)O[C@H]1C[C@@H](C)[C@@]23C[C@@H](C[C@H](OC(=O)/C=C/c4ccccc4)[C@]2(C)[C@H]1OC(C)=O)C(C)(C)O3`, the Activity with Raji [1] stood at 25.6%; with Raji [3], 89.4%; in the series on Raji [6], 100%; with Raji [7] it was 63.1%. In addition, the viability at 1000 molar ratio in series [2] was 70%. In addition, the viability at 100 molar ratio in series [4] was above 80%. Further, the viability at 10 molar ratio in series [5] was above 80%. The viability at 500 molar ratio in series [8] was above 80%.
Consider `CC(=O)O[C@H]1C[C@@H](C)[C@]23OC(C)(C)[C@H](C[C@H](OC(=O)c4ccccc4)[C@]2(C)[C@H]1OC(C)=O)[C@H]3OC(C)=O`, for which the Activity in the series on Raji [1] stood at 34.2%; with Raji [3], 92.9%; in the series with Raji [6] it was 100%; in the series with Raji [7] it was 65.9%. Besides, the viability at 1000 molar ratio in series [2] came out at 70%. Besides, the viability at 100 molar ratio in series [4] is above 80%. The viability at 10 molar ratio in series [5] is above 80%. Also, the viability at 500 molar ratio in series [8] was above 80%.
`CC(=O)O[C@@H]1[C@H]2[C@@H](O)[C@@H](OC(=O)c3ccccc3)[C@]3(C)[C@@H](OC(=O)c4ccccc4)CC[C@@H](C)[C@@]13OC2(C)C`: the Activity in the series on Raji [1] amounted to 0%; in the series on Raji [3], 81.1%; with Raji [6], 100%; with Raji [7] it was 39.3%. Also, the viability at 1000 molar ratio in series [2] stood at 60%. Also, in series [4], the viability at 100 molar ratio was above 80%. In series [5], the viability at 10 molar ratio is above 80%. Moreover, in series [8], the viability at 500 molar ratio was above 80%.
On to `CC(=O)O[C@H]1C[C@@H](C)[C@@]23C[C@@H](C[C@H](OC(=O)/C=C/c4ccccc4)[C@]2(C)[C@H]1O)C(C)(C)O3`, for which the Activity amounted to 0% with Raji [1], 86.4% in the series on Raji [3], 100% with Raji [6] and 41.6% in the series with Raji [7]. For the same compound, the viability at 1000 molar ratio in series [2] amounted to 70%. Besides, the viability at 100 molar ratio in series [4] is above 80%. In series [5], the viability at 10 molar ratio was above 80%. In addition, the viability at 500 molar ratio in series [8] is above 80%.
As to `CC(=O)O[C@H]1CC[C@@H](C)[C@]23OC(C)(C)[C@H](C[C@H](OC(=O)c4ccccc4)[C@]12C)[C@H]3OC(=O)c1ccccc1`, the Activity was 53.6% in the series on Raji [1], 100% in the series on Raji [3], 100% with Raji [6] and 84.6% in the series with Raji [7]. For the same compound, the viability at 1000 molar ratio in series [2] turned out to be 70%. Besides, the viability at 100 molar ratio in series [4] is above 80%. Also, in series [5], the viability at 10 molar ratio is above 80%. Further, the viability at 500 molar ratio in series [8] is above 80%.
With `CC(=O)O[C@@H]1[C@@H]2[C@@H](OC(C)=O)[C@]3(OC2(C)C)[C@H](C)CC[C@H](OC(C)=O)[C@@]3(C)[C@H]1OC(=O)c1ccccc1`, the Activity in the series on Raji [1] worked out at 15.3%; with Raji [3], 90.6%; with Raji [6], 100%; in the series on Raji [7], 52.8%. For the same compound, the viability at 1000 molar ratio in series [2] was found to be 70%. Besides, the viability at 100 molar ratio in series [4] is above 80%. In series [5], the viability at 10 molar ratio was above 80%. Moreover, the viability at 500 molar ratio in series [8] is above 80%.

(Values after ChEMBL document CHEMBL1148162, “Structures of sesquiterpene polyol esters from Celastrus stephanotiifolius with potential tumor-promotion inhibitor activity” (J Nat Prod, 1993).)
